Measured values published in ChEMBL document CHEMBL4359913, “Identification and characterization of benzo[d]oxazol-2(3H)-one derivatives as the first potent and selective small-molecule inhibitors of chromodomain protein CDYL” (Eur J Med Chem, 2019).
The source made the active and inactive calls.

Tests used:
[1] = biological target: T1, Chromodomain Y-like protein (Mus musculus) (UniProt Q9WTK2); assay: Inhibition of CDYL in C57BL/6 mouse hippocampal neurons as increase in MYT1 mRNA expression at 150 uM incubated for 24 hrs by RT-qPCR analysis
T1 sequence (whole entry): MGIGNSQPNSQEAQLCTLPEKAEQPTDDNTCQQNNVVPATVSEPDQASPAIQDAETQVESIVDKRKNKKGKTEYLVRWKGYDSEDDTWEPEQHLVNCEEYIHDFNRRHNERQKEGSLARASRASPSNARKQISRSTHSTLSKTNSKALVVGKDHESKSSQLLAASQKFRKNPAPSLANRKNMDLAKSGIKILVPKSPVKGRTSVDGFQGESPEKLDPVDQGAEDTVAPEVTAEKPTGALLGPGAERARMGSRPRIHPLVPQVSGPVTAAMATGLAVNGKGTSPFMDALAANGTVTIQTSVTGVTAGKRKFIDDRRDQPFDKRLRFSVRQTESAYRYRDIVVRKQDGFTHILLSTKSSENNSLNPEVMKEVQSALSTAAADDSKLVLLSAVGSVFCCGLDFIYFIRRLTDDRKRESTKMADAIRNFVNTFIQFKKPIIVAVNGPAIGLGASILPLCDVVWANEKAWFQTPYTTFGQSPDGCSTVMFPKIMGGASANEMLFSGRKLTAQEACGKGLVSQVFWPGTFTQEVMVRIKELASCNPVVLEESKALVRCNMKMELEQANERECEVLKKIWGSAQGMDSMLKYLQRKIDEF
Procedure, shortened: (§1)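 Mouse cortical or hippocampal neurons, dissociated with trypsin and kept in Neurobasal/B27, treated with 150 µM compound for 24 h. mRNA measured by SYBR green RT-qPCR with the 2^-ΔΔCt method, GAPDH as reference, relative to DMSO. Mean ± S.E.M. of triplicate experiments, Student's t-test.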

[2] = biological target: T2, Chromodomain Y-like protein (Homo sapiens) (UniProt Q9Y232); assay: Inhibition of CDYL in human SH-SY5Y cells assessed as decrease in enrichment of CDYL at BDNF promoter site at 150 uM incubated for 24 hrs by ChIP-qPCR analysis; format: cell-based
T2 sequence (whole entry): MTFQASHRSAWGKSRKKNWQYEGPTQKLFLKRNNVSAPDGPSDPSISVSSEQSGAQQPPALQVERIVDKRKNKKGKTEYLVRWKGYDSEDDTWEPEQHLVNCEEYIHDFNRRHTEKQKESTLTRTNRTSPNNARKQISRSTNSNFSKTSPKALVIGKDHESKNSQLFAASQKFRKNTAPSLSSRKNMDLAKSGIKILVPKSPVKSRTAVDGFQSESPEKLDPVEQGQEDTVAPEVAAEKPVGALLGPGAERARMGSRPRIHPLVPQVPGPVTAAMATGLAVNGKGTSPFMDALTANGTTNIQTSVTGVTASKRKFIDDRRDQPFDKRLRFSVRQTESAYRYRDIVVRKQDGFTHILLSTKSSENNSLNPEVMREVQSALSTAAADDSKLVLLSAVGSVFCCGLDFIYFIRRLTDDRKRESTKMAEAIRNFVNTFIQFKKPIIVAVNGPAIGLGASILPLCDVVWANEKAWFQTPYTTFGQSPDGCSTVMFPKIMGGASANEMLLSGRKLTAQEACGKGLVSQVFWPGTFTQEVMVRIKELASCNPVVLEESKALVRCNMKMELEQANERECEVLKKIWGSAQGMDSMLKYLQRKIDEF
Procedure, shortened: (§2)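 About 1×10^7 SH-SY5Y cells given 150 µM compound or DMSO for 24 h, fixed in 1% formaldehyde for 10 min. Chromatin immunoprecipitated overnight-style (12 h, 4 °C) with CDYL or H3K27me3 antibody, captured on Protein A/G beads, washed, decrosslinked at 65 °C. Promoter DNA quantified by qPCR, mean ± S.E.M. of triplicate experiments, Student's t-test.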

[3] = biological target: T1, Chromodomain Y-like protein (Mus musculus); assay: Inhibition of CDYL in C57BL/6 mouse hippocampal neurons as increase in VGF mRNA expression at 150 uM incubated for 24 hrs by RT-qPCR analysis; procedure, shortened: as §1
[4] = biological target: T1, Chromodomain Y-like protein (Mus musculus); assay: Inhibition of CDYL in C57BL/6 mouse cortical neurons as increase in BDNF mRNA expression at 150 uM incubated for 24 hrs by RT-qPCR analysis; procedure, shortened: as §1
[5] = biological target: T2, Chromodomain Y-like protein (Homo sapiens); assay: Inhibition of CDYL in human SH-SY5Y cells assessed as decrease in enrichment of CDYL at VGF promoter site at 150 uM incubated for 24 hrs by ChIP-qPCR analysis; format: cell-based; procedure, shortened: as §2

O=C(Cn1c(=O)oc2ccccc21)N1CCC(N2CCCC2)CC1
active: Activity [1] | inhibition [2] | Activity [3] | Activity [4] | inhibition [5]
